Screening data from PubChem.
Shown is part of a subset that was picked to be rich in hits.
ABCB1 inh – ABCB1 efflux pump inhibitors, primary screen, cell-based, multiplex, flow cytometry, ABCG2 counter-screen | ATP-dependent translocase ABCB1 (Homo sapiens), P08183 | CCRF-Adr cells, JC-1 efflux | actives 0.067% (n = 190,000) | inhibition, % at 6.6 µM | AID 1326, 2008; in the data active = inhibition above about 40%;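 note: higher value means more JC-1 retained so stronger ABCB1 efflux block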
GSH fluor – compound fluorescence on glutathione beads, profiling panel, artefact control, biophysical, 488/530 nm, flow cytometry; fluorescence (KMESF) at 10 µM; AID 1776, 2009; actives 0.25% (n = 190,000); GSH beads flow cytometry, compound fluorescence 488/530 nm; stronger effect = higher value; in the data active = fluorescence above about 89;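 note: glutathione beads carrying GST-tagged Bcl family fusion proteins plus one bare bead set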
Avidin bead fluor – green autofluorescence of compounds with avidin beads – biophysical, 488/530 nm, flow cytometry, artefact control, profiling panel; AID 1775, 2009; compound fluorescence 488/530 nm; stronger effect = higher value; actives 0.38% (n = 220,000); fluorescence (KMESF) at 10 µM; in the data active = fluorescence above about 47
L major viab – Leishmania major promastigote growth inhibition, primary screen; actives 9% (n = 200,000); inhibition, % at 10 µM; Leishmania major promastigotes, resazurin fluorescence viability;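 note: promastigotes grown with compound for 44 hours at 28 °C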
ABCG2 inh – ABCG2 efflux pump inhibitors, primary screen, multiplex with ABCB1, IgMXP3 cells, flow cytometry. actives 0.1% (n = 190,000). inhibition, % at 6.6 µM. Broad substrate specificity ATP-binding cassette transporter ABCG2 (Homo sapiens), Q9UNQ0. JC-1 efflux. AID 1325, 2008;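 active = inhibition above 80%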
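Test system: ABCG2 IgMXP3 and barcoded ABCB1 CCRF-Adr cell mix; Schedule: cells with compound and JC-1, 10 min at 25 °C, rotating, no wash; Technique: flow cytometry of retained JC-1 fluorescence; Measure: % inhibition of efflux relative to nicardipine and DMSO; Controls: nicardipine high and DMSO low controls.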
PKD1 inh – inhibitors of human PKD1 kinase, biochemical, fluorescence polarization | Serine/threonine-protein kinase D1 (Homo sapiens), Q15139 | PKD1 kinase fluorescence polarization assay | inhibition, % (no concentration beside the values) | actives 0.056% (n = 200,000) | AID 797, 2007
Large screens that a line does not name were inactive. Cut-off read from the data, not from the text of the source, unless noted: active = inhibition above about 50%; inactive = the rest.

CC1(C)NC(=O)N(CCOCCSc2ccccc2)C1=O	none
COc1cccc(/C=N/Nc2nc3ccccc3[nH]2)c1O	none (no result: ABCB1 inh, GSH fluor, L major viab, ABCG2 inh, PKD1 inh)
Cc1nn(-c2ccccc2)c(Cl)c1/C=N/NC(N)=O	none (no result: ABCB1 inh, GSH fluor, L major viab, ABCG2 inh, PKD1 inh)
Cc1ccccc1CNCc1cccnc1	none
CNS(=O)(=O)c1ccc(NC(=O)Nc2cccc(F)c2)cc1	none
CC(C)=NNc1nc(-c2ccccc2)c(C)s1	none
O=C1CCCc2oc3c(cc(NS(=O)(=O)c4ccc5c6c(cccc46)C(=O)N5)c4ccccc43)c21	none (no result: ABCB1 inh, GSH fluor, L major viab, ABCG2 inh, PKD1 inh)
COc1cccc(C2=NC(C)(C)NC(c3ccccc3O)C2)c1 (stereo not given)	L major viab 97
c1ccc2c(c1)[nH]c1c(N3CCC4(CC3)OCCO4)ncnc12	none
COc1ccccc1/C=C/CN1CCCC(CCC(=O)NCc2ccccc2F)C1 (stereo not given)	none
COc1ccc(C(=O)NC(=S)Nc2ccccc2N2CCOCC2)cc1[N+](=O)[O-]	none
CCOc1ccccc1-c1cc(C(=O)N/N=C/c2ccc(O)c(OC)c2)c2ccccc2n1	L major viab 58
C=CCNCCCCOc1ccccc1-c1ccccc1	L major viab 98
CCc1cccc(CC)c1-n1c(SCC(=O)c2c(N)n(C)c(=O)n(C)c2=O)nnc1-c1cccnc1	none
CC(NC(=O)CNC(=S)N(Cc1ccccc1)Cc1cccnc1)c1ccccc1 (stereo not given)	L major viab 65
Cc1cc(/C=C2/SC(=S)N(c3ccc([N+](=O)[O-])cc3)C2=O)c(C)n1-c1cccnc1	L major viab 91
CC1=NN(c2cccc(C(=O)O)c2)C(=O)/C1=C\C=C/c1ccccc1	L major viab 100.0
Nc1nc(-c2ccccn2)nc(N)c1Cc1ccc(Cl)cc1Cl	L major viab 100.6
COc1cccc(/C=N/Nc2nc(Nc3ccccc3)nc(-n3nc(C)cc3C)n2)c1O	L major viab 100
CC(=O)Nc1ccc(C(=O)OCC(=O)c2ccc(C)c([N+](=O)[O-])c2)cc1	L major viab 58
COCCNC(=O)C(OC(=O)c1nsc(Cl)c1Cl)C(C)C (stereo not given)	none
Cc1cc(C)nc(/N=C(\N)Nc2ccccc2-c2ccccc2)n1	L major viab 95.5
O=C(CSc1nncn1-c1ccccc1)NC1CCCc2ccccc21 (stereo not given)	none
CC1CCCN(CCOCCSc2ccccc2)C1 (stereo not given)	L major viab 97.5
COc1ccc(Br)cc1/C=N/NC(=O)c1ccco1	none
O=[N+]([O-])c1ccc(O)c(/C=N/Nc2nc3ccccc3[nH]2)c1	L major viab 100
O=c1[nH]c2ccccc2nc1/C=C/c1ccc(Cl)cc1	none (no result: Avidin bead fluor)
CCCOc1ccc([N+](=O)[O-])c(N)c1	none
CC1=NN(c2ccccc2)C(=O)/C1=C\c1ccc(Br)s1	L major viab 54.4
O=[N+]([O-])c1ccc(C(=S)N2CCCC2)cc1	none
O=C(CSc1ccc(Cl)cc1)N1CCN(c2c(Cl)cccc2[N+](=O)[O-])CC1	L major viab 64.8
O=C1C(C2=C(O)c3ccccc3C2=O)=Nc2ccccc21	L major viab 99.6
COc1cccc(C(=O)Nc2c[nH]c(=O)[nH]c2=O)c1	none (no result: ABCB1 inh, GSH fluor, L major viab, ABCG2 inh, PKD1 inh)
CSc1ccc(CN2CCC(C(=O)NCc3ccc(C)cc3)CC2)cc1	L major viab 92.1
O=C(Cc1ccccc1)N/N=C/c1cccs1	none
COc1ccc2c(c1)CCc1c-2nc2ccccc2c1N1CCOCC1	none (no result: ABCB1 inh, GSH fluor, L major viab, ABCG2 inh, PKD1 inh)
CCn1ncc(/C=N\NC(=O)Cc2ccc([N+](=O)[O-])cc2)c1C	none
CC1=CC(=O)C=C(C)C1=NOS(=O)(=O)c1ccccc1	L major viab 100.5
CCOC(=O)c1cc(C#N)c(N2CCN(C(=O)c3cccc(C(F)(F)F)c3)CC2)nc1C(F)(F)F	none (no result: ABCB1 inh, GSH fluor, L major viab, ABCG2 inh, PKD1 inh)
CC(C)c1ccccc1NC(=O)COC(=O)COc1ccccc1[N+](=O)[O-]	none
Cc1cc(C)nc(N2CCCC(C(=O)NCc3ccccc3F)C2)n1 (stereo not given)	none
CN1CCN(/C=N/c2c(C#N)cnn2Cc2ccccc2)CC1	none
Cc1ccccc1NC(=S)NC1CCN(Cc2ccccc2)CC1	L major viab 93.6
COc1cc(CNCc2cccs2)ccc1OCc1cccs1	L major viab 100
Cc1ccc(SCc2[nH]nc3c2C(c2ccc(C)o2)C(C#N)=C(N)O3)cc1 (stereo not given)	L major viab 85.9
CC1(C)Cc2ccccc2C(/C(=N/O)C(N)=O)=N1	L major viab 61
CCCN1CCN(C(=O)CCCn2c(C)c3cnn(-c4ccccc4)c(=O)c3c2C)CC1	L major viab 85
NCC(O)(c1ccc(Cl)cc1)c1ccc(Cl)cc1	L major viab 94.4
N#CC1=C(N)SC(N)=C(C#N)C1Cc1ccccc1	L major viab 55
CCOc1ccc(/C(CCC(=O)O)=N/NC(=S)NC(C)C)cc1	none
CN(C1=C(N2CCCCC2)C(=O)c2ccccc2C1=O)c1ccccc1	L major viab 65
CCCOCC(O)CC(Cc1ccccc1)C(=O)NN (stereo not given)	none (no result: ABCB1 inh, GSH fluor, L major viab, ABCG2 inh, PKD1 inh)
Cc1ccc(Sc2ccc(CN3CCCCC3)cc2[N+](=O)[O-])cc1	L major viab 79.2
CC(=O)c1ccc(OCC(O)CN2CCN(Cc3ccc4c(c3)OCO4)CC2)cc1 (stereo not given)	L major viab 93
CSc1ccccc1NC(=S)NC1CCCCC1	none
COc1cc(C(=O)O/N=C(\N)c2ccccn2)cc(OC)c1OC	none (no result: ABCB1 inh, GSH fluor, L major viab, ABCG2 inh, PKD1 inh)
COc1ccc(-c2nnc(SCc3nc4ccccc4s3)n2C(C)C)cc1	L major viab 84
Cc1cccc(-c2noc(CCCC(=O)N3CCOCC3)n2)c1	none
O=C(COc1ccc(-c2nnco2)cc1)NC1CCCc2ccccc21 (stereo not given)	GSH fluor 233
CC(C)C(c1nnnn1Cc1ccc(F)cc1)N1CCN(Cc2ccc3c(c2)OCO3)CC1 (stereo not given)	L major viab 67.8
Cc1nn(C)c(C(=O)Nc2ccc(Cl)c([N+](=O)[O-])c2)c1Cl	none
COc1ccc(CNC(=O)CSc2ccsc2[N+](=O)[O-])cc1	none
COc1ccc(C(=O)N/N=C(\CCC(=O)O)c2ccc(C(C)(C)C)cc2)cc1OC	none
CCc1[nH]nc2c1C(c1ccc(C)o1)C(C#N)=C(N)O2 (stereo not given)	none
CCN(CC)S(=O)(=O)c1cc(C(=O)Nc2ccccc2[N+](=O)[O-])ccc1Cl	L major viab 78
